Test [1] has as its target T1, Serine/threonine-protein kinase Nek9 (Homo sapiens) (UniProt Q8TD19).
T1 sequence (whole entry): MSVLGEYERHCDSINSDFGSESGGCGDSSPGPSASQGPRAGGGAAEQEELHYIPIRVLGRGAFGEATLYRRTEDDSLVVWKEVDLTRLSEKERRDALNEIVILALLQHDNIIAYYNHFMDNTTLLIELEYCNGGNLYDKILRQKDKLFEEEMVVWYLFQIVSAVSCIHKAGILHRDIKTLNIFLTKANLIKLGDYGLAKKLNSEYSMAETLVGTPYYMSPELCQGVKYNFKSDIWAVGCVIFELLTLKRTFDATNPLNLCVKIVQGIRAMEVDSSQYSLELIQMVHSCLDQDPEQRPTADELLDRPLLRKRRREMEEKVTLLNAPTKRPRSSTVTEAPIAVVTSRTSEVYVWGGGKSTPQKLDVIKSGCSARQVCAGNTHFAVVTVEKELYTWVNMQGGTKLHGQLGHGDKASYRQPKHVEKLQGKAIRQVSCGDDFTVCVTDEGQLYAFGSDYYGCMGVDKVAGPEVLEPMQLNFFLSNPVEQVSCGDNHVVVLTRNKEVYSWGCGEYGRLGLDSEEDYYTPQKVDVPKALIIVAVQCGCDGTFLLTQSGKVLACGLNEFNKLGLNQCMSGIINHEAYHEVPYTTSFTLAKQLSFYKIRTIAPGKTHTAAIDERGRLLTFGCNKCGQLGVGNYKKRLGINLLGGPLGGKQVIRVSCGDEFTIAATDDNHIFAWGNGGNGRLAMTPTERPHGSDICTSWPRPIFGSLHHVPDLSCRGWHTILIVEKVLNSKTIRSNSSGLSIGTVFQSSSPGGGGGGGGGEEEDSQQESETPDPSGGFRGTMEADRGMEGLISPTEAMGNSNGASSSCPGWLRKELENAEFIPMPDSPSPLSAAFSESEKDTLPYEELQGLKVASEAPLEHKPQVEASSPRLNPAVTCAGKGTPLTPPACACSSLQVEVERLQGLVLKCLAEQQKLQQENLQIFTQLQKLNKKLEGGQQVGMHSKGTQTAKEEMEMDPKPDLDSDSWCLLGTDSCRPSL
Kind of test: Inhibition of NEK9 at 1 uM in presence of 10 uM ATP by Select Screen kinase assay relative to untreated control. In outline:
(§1)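 Commercial SelectScreen profiling panel of 220 purified kinases. Each kinase was tested at a single inhibitor concentration of 1 μM, and activity was expressed as percent inhibition.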

The target in test [2] is Tyrosine-protein kinase Lyn (Homo sapiens) (UniProt P07948). Kind of test: Inhibition of LYN B at 1 uM in presence of 10 uM ATP by Select Screen kinase assay relative to untreated control. The essentials:
(§2)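 Single-concentration profiling at 1 μM against a panel of 220 purified kinases, run as an outsourced SelectScreen kinase profiling service. Activity is expressed as percent inhibition.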

Test [3] addresses NT-3 growth factor receptor (Homo sapiens) (UniProt Q16288). Put plainly: Inhibition of NTRK3 at 1 uM in presence of 10 uM ATP by Select Screen kinase assay relative to untreated control. The essentials:
as §1

Test [4] deals with Macrophage colony-stimulating factor 1 receptor (Homo sapiens) (UniProt P07333). Put plainly: Inhibition of CSF1R at 1 uM in presence of 10 uM ATP by Select Screen kinase assay relative to untreated control. The essentials:
(§3)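 Single-point screen at 1 μM against a panel of 220 purified kinases, run by Invitrogen staff as a SelectScreen profiling service. Read-out is percent inhibition of kinase activity.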

Test [5] concerns the target T2, Dual specificity mitogen-activated protein kinase kinase 6 (Homo sapiens) (UniProt P52564).
T2 sequence (whole entry): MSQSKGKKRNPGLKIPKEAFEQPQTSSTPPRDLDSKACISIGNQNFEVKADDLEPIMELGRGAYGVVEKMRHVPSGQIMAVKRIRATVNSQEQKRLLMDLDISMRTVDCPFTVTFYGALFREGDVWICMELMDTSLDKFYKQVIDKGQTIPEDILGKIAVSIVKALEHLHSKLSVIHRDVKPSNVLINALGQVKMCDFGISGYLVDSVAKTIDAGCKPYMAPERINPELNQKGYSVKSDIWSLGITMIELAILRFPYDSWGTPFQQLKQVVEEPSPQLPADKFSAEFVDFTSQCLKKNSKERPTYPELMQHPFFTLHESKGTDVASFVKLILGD
Put plainly: Inhibition of MAP2K6 at 1 uM in presence of 100 uM ATP by Select Screen kinase assay relative to untreated control. In outline:
as §2

Test [6] addresses Protein kinase C beta type (Homo sapiens) (UniProt P05771). Put plainly: Inhibition of PRKCB2 at 1 uM in presence of 10 uM ATP by Select Screen kinase assay relative to untreated control. The essentials:
as §1

The target in test [7] is Dual specificity tyrosine-phosphorylation-regulated kinase 1A (Homo sapiens) (UniProt Q13627). Put plainly: Inhibition of DYRK1A at 1 uM in presence of 10 uM ATP by Select Screen kinase assay relative to untreated control. In outline: as §3
The target in test [8] is Tyrosine-protein kinase Fer (Homo sapiens) (UniProt P16591). Kind of test: Inhibition of FER at 1 uM in presence of 10 uM ATP by Select Screen kinase assay relative to untreated control. In outline:
as §3

Test [9] concerns the target Phosphorylase b kinase gamma catalytic chain, skeletal muscle/heart isoform (Homo sapiens) (UniProt Q16816). Kind of test: Inhibition of PHKG1 at 1 uM in presence of 100 uM ATP by Select Screen kinase assay relative to untreated control. In outline: as §1
Test [10] addresses Mitogen-activated protein kinase kinase kinase 9 (Homo sapiens) (UniProt P80192). Put plainly: Inhibition of MAP3K9 at 1 uM in presence of 100 uM ATP by Select Screen kinase assay relative to untreated control. The essentials: as §2
In test [11] the target is T3, Protein kinase C iota type (Homo sapiens) (UniProt P41743).
T3 sequence (whole entry): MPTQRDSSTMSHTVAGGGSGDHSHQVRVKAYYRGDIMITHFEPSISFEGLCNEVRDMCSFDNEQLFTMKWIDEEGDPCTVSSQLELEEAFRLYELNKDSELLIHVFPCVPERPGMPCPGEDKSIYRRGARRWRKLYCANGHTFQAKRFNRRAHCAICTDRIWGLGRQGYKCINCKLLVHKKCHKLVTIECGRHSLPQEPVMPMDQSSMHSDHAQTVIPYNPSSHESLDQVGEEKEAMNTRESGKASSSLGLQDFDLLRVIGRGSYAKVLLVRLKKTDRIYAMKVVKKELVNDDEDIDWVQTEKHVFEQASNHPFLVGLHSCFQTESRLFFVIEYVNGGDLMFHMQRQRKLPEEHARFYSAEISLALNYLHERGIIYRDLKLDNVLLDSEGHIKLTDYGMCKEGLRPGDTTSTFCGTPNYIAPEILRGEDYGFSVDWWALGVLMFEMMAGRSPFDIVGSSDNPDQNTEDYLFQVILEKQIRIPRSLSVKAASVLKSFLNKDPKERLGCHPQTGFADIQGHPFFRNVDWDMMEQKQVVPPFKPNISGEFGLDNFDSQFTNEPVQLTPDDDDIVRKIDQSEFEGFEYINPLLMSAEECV
Kind of test: Inhibition of PRKCI at 1 uM in presence of 10 uM ATP by Select Screen kinase assay relative to untreated control. In outline:
as §1

Sequence of Tyrosine-protein kinase Fer (Homo sapiens) (P16591 whole entry, looked up): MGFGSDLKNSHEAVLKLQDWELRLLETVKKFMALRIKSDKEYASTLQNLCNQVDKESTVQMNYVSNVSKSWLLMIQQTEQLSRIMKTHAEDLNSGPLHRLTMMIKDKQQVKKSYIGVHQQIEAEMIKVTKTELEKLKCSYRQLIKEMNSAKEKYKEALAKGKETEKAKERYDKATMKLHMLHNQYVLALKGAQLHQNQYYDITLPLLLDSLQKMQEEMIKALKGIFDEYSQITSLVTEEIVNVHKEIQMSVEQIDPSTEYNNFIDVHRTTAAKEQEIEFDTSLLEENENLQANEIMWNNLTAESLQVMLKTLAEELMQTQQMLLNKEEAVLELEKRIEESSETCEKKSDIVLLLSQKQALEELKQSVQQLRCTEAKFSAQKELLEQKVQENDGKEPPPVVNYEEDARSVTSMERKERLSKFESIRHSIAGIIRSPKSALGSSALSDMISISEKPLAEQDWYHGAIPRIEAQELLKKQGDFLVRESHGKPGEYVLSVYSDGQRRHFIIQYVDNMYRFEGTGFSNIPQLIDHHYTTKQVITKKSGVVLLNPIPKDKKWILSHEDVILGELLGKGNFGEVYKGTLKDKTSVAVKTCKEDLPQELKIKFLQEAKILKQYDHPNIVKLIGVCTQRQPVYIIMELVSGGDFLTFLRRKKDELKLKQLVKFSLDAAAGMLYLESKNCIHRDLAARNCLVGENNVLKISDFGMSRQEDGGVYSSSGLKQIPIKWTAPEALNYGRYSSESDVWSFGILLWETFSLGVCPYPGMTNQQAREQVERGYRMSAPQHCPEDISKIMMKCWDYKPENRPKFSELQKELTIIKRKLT
Sequence of Tyrosine-protein kinase Lyn (Homo sapiens) (P07948 2-512 limits assumed): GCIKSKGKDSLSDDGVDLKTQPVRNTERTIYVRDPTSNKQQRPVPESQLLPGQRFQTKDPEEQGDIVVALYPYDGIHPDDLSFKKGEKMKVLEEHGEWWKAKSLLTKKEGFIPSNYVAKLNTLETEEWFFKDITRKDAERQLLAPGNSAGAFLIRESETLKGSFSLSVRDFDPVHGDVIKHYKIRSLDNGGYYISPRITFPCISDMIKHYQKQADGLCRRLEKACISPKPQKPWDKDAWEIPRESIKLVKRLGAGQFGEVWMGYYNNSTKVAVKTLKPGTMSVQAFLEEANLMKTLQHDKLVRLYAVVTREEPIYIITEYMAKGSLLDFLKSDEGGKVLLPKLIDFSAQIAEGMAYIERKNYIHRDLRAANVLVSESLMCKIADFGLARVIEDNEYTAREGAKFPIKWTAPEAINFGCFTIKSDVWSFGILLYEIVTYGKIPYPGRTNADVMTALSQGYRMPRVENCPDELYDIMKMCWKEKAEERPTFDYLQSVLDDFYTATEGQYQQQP
Sequence of Phosphorylase b kinase gamma catalytic chain, skeletal muscle/heart isoform (Homo sapiens) (Q16816 whole entry, looked up, canonical isoform): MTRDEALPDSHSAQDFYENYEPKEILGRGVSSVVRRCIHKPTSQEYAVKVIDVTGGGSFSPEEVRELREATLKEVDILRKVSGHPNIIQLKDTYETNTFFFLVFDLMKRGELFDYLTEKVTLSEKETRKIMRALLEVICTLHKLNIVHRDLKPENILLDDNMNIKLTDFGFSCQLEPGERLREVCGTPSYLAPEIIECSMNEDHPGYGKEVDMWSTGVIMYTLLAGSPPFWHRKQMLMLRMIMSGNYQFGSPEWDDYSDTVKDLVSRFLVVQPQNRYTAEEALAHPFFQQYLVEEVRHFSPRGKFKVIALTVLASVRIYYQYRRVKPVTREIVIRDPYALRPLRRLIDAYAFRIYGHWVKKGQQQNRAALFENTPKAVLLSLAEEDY
Sequence of Protein kinase C beta type (Homo sapiens) (P05771 2-671 limits assumed): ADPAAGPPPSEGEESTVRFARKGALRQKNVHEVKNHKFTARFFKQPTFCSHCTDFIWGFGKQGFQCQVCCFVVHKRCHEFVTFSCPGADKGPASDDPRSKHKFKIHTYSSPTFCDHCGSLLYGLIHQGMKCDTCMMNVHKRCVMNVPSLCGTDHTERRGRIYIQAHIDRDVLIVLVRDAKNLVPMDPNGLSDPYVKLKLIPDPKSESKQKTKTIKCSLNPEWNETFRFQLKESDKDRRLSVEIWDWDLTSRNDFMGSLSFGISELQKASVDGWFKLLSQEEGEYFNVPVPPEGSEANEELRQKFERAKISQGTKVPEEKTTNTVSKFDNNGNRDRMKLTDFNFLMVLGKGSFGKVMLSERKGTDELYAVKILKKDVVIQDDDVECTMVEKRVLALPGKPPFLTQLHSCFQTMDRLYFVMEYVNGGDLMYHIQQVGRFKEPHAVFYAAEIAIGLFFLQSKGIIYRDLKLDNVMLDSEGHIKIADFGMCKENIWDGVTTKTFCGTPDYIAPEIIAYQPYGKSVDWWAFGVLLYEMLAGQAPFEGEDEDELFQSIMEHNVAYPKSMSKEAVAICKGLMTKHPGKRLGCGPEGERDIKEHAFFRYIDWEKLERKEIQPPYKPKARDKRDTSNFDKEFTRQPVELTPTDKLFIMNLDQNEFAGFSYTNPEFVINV
Sequence of Mitogen-activated protein kinase kinase kinase 9 (Homo sapiens) (P80192 whole entry, looked up): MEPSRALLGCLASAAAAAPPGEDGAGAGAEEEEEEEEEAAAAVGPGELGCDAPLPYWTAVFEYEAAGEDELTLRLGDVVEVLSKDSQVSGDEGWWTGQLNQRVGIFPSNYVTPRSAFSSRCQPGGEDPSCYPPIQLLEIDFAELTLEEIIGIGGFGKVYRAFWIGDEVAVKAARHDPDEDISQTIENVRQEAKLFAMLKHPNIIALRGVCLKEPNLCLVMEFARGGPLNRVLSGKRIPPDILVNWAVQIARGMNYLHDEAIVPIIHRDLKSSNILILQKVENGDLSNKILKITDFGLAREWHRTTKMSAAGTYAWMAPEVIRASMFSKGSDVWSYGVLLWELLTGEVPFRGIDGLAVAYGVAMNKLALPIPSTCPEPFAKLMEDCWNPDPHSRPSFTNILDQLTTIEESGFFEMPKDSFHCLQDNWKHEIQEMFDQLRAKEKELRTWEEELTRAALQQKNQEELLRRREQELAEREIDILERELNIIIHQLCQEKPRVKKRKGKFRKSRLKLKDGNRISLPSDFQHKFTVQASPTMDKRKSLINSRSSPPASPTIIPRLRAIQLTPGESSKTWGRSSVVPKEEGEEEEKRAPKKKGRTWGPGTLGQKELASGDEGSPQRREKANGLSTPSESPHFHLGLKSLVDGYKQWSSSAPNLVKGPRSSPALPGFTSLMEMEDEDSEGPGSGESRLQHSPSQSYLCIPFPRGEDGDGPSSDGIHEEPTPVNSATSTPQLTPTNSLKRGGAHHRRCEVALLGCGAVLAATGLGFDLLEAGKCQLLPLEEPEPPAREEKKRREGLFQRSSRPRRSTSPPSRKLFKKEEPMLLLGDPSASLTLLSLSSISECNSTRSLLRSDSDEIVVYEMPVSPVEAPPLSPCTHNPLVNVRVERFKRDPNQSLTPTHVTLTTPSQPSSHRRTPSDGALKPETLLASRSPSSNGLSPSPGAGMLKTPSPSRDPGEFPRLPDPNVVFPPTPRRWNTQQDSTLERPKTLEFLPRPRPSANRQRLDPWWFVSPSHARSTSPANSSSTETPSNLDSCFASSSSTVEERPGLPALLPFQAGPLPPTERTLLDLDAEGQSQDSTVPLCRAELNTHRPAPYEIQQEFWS
Sequence of NT-3 growth factor receptor (Homo sapiens) (Q16288 32-839 limits assumed): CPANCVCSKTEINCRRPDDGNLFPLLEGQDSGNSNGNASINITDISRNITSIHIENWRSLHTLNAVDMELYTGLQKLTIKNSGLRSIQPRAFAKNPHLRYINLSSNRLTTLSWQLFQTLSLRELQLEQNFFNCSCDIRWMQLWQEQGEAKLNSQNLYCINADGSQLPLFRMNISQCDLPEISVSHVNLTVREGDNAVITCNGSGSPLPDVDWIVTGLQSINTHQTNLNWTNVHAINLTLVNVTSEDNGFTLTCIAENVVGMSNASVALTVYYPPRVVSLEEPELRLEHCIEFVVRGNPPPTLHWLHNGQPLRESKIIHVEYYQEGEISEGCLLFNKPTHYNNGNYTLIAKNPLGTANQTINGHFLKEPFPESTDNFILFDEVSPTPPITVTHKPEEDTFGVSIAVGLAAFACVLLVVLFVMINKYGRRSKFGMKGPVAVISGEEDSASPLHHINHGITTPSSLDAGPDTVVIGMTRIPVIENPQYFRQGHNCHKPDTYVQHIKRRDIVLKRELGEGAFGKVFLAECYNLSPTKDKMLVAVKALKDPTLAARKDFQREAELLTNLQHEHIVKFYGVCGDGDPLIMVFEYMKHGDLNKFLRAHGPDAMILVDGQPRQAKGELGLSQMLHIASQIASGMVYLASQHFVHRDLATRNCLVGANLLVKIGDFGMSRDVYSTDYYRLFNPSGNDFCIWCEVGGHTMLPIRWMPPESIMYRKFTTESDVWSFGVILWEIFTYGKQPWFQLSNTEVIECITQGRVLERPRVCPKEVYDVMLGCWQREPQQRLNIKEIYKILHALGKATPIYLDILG

As to `COc1ccccc1N1CCN(c2ncnc3[nH]nc(Br)c23)CC1`, the inhibition turned out to be 12% in [1]; 10% in [2]; 37% in test [3]; 26% in [4]; 11% in test [5]; 32% in test [6]. Also, the inhibition in test [7] was determined as 78%; in [8], 28%; in test [9], 6%; in test [10], 22%; in test [11] it was 13%.

As for `Cc1n[nH]c2ccc(-c3cncc(OC[C@@H](N)Cc4c[nH]c5ccccc45)c3)cc12`, the inhibition came to 15% in test [1]; 7% in test [2]; 28% in [3]; 5% in test [4]; 40% in test [5]; 68% in [6]. Further, the inhibition in test [7] was 102%; in [8], 14%; in test [9], 76%; in test [10] it was 15%; in [11], 10%.

As to `O=C(NCCCNc1nc(Nc2cccc(NC(=O)N3CCCC3)c2)ncc1I)c1cccs1`, the inhibition is 88% in [1]; 21% in test [2]; 80% in test [3]; 44% in test [4]; 25% in test [5]; 35% in test [6]. Also, the inhibition in test [7] was determined as 25%; in test [8], 38%; in test [9], 58%; in [10], 98%; in [11], 21%.

These data come from ChEMBL document CHEMBL1250448, “Inhibitor hijacking of Akt activation” (Nat Chem Biol, 2009).
